Results published in ChEMBL document CHEMBL4145619, “Computer-Assisted Discovery of Retinoid X Receptor Modulating Natural Products and Isofunctional Mimetics” (J Med Chem, 2018).
Active and inactive are the calls of the source. The rule behind the calls is not given here.

How the values were obtained:
Type in all cases: cell-based
[1] = molecular target: T1, Retinoic acid receptor alpha (Homo sapiens) (UniProt P10276); test: Transactivation of human Gal4-fused RARalpha LBD expressed in HEK293T cells at 30 uM after 12 to 14 hrs by dual-glo luciferase assay
T1 sequence (whole entry): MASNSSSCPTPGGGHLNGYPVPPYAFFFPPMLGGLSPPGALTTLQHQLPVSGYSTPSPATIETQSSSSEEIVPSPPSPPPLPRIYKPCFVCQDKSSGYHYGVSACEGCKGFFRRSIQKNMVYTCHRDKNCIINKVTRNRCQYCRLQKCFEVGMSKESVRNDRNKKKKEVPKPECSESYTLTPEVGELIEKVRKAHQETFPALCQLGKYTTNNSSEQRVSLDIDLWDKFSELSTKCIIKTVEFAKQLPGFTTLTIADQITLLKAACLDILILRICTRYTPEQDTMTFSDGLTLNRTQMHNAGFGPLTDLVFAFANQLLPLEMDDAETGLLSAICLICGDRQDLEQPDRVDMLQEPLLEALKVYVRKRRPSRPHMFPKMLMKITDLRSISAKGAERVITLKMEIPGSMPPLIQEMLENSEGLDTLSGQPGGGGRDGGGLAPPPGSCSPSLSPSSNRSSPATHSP
Outline: (§1)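 Single-concentration selectivity profiling in Gal4-hybrid reporter gene assays in HEK293T cells. Each nuclear receptor construct (RAR, PPAR, LXR, FXR, CAR, VDR, PXR, RXR) was tested at 30 μM.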

[2] = molecular target: T2, Oxysterols receptor LXR-beta (Homo sapiens) (UniProt P55055); test: Transactivation of human Gal4-fused LXRbeta LBD expressed in HEK293T cells at 30 uM after 12 to 14 hrs by dual-glo luciferase assay; outline: as §1
T2 sequence (whole entry): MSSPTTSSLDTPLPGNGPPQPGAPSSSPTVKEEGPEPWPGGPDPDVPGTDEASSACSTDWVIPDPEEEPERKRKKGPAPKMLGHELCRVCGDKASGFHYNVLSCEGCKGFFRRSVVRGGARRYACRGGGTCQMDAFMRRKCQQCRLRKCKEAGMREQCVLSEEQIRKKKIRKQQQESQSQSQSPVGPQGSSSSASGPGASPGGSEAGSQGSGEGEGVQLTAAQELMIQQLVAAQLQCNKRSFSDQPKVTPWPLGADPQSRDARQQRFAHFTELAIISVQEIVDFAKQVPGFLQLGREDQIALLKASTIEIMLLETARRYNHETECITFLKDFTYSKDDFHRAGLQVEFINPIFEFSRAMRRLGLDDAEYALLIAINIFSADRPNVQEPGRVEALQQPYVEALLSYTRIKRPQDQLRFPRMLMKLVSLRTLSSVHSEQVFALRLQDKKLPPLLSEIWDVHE

[3] = molecular target: T3, Retinoic acid receptor RXR-alpha (Homo sapiens) (UniProt P19793); test: Transactivation of human Gal4-fused RXRalpha LBD expressed in HEK293T cells at 30 uM after 12 to 14 hrs by dual-glo luciferase assay; outline: as §1
T3 sequence (whole entry): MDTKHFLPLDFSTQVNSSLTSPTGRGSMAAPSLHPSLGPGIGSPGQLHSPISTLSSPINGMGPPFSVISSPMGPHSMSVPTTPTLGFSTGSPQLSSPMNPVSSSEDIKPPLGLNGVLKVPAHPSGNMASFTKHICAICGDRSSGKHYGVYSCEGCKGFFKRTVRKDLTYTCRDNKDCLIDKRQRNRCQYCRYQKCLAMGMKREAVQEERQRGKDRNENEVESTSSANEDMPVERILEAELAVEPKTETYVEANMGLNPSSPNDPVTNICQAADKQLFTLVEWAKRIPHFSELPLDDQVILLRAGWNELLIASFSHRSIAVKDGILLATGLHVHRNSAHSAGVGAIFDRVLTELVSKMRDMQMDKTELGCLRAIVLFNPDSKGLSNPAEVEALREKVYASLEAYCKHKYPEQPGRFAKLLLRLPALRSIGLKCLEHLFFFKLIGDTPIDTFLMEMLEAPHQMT

[4] = molecular target: Retinoid X receptor (Homo sapiens) (UniProt P28702+P48443+P19793); test: Transactivation of RXR in human HepG2 cells assessed as induction of apoE mRNA expression at 30 uM after 8 hrs by qRT-PCR analysis
Sequence of Retinoid X receptor (Homo sapiens) (P28702 whole entry, looked up, one chain of several): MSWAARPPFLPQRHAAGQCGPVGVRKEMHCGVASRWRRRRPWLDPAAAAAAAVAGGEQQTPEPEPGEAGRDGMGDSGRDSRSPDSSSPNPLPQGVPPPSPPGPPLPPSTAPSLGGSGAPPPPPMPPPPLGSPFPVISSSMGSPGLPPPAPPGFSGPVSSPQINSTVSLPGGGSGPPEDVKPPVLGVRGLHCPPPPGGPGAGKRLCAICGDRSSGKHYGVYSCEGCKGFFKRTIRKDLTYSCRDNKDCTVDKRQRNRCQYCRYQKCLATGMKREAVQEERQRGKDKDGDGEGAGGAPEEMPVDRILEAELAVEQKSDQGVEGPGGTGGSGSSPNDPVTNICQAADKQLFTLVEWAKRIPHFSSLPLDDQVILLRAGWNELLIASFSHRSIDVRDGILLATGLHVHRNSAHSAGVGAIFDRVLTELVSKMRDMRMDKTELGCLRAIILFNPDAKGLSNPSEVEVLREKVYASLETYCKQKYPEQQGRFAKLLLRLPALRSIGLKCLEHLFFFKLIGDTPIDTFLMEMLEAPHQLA
Outline: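 HepG2 cells were treated and ABCA1 or ApoE mRNA levels measured. Results are given as mean fold induction versus 0.1% DMSO vehicle ± SEM, n = 3. Significance was set at p < 0.05, 0.01 or 0.001.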

[5] = molecular target: T4, Vitamin D3 receptor (Homo sapiens) (UniProt P11473); test: Transactivation of human Gal4-fused VDR LBD expressed in HEK293T cells at 30 uM after 12 to 14 hrs by dual-glo luciferase assay; outline: as §1
T4 sequence (whole entry): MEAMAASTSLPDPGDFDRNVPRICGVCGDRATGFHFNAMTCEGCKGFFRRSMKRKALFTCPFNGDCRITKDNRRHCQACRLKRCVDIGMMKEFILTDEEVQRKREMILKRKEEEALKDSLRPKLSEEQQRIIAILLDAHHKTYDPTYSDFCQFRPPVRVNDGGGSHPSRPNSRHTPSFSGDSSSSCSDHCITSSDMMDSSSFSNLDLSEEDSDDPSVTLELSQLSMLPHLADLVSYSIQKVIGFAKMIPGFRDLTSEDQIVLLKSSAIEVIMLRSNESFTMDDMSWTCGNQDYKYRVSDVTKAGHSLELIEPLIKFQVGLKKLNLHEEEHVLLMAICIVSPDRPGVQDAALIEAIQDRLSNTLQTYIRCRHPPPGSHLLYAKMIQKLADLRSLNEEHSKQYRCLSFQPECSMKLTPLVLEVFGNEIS

[6] = molecular target: T5, Retinoic acid receptor RXR-gamma (Homo sapiens) (UniProt P48443); test: Transactivation of human Gal4-fused RXRgamma LBD expressed in HEK293T cells after 12 to 14 hrs by dual-glo luciferase assay relative to bexarotene
T5 sequence (whole entry): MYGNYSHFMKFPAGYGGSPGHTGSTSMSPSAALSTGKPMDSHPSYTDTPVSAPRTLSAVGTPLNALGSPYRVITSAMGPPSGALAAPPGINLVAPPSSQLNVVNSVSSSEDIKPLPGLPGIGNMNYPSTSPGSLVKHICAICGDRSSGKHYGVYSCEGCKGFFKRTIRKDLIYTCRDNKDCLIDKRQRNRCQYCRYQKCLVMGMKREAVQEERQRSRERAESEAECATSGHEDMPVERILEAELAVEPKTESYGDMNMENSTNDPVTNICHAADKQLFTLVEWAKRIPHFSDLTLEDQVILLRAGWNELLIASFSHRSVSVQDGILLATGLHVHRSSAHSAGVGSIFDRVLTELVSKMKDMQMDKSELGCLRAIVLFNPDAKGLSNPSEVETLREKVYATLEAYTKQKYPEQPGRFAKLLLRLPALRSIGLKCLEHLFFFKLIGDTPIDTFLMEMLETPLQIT

- Activity [1]: inactive
- Activity [2]: inactive
- Activity [3]: Active
- Activity [4]: Active
- Activity [5]: inactive
- fold change (FC) [6]: 4
Compound: CC1=C2[C@H](/C=C(\C)C(=O)O)CC[C@@H](C)[C@H]2CC1 [VALERENIC ACID]
